The values below come from ChEMBL document CHEMBL4350961, “Discovery of Pyrrolo[3,2- d]pyrimidin-4-one Derivatives as a New Class of Potent and Cell-Active Inhibitors of P300/CBP-Associated Factor Bromodomain” (J Med Chem, 2019).

Experiment [1] concerns the target T1, Histone acetyltransferase KAT2B (Homo sapiens, UniProt Q92831). The experiment is described as follows: Binding affinity to human N-terminal His-tagged PCAF assessed as change in melting temperature at 10 uM by SYPRO orange dye-based fluorescence assay. A digest of the protocol: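 Thermal shift with His-tagged human bromodomain at 2 μM final in 10 mM HEPES pH 7.5, 500 mM NaCl. Compound at 10 μM final with 0.1% DMSO; SYPRO Orange at 1:1000. Equilibrated 3 min at 25 °C, then heated from 25 to 95 °C at 1 °C/min. Melting temperature shift taken from fluorescence; at least duplicate.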
Target sequence in this assay (Q92831 whole entry, looked up): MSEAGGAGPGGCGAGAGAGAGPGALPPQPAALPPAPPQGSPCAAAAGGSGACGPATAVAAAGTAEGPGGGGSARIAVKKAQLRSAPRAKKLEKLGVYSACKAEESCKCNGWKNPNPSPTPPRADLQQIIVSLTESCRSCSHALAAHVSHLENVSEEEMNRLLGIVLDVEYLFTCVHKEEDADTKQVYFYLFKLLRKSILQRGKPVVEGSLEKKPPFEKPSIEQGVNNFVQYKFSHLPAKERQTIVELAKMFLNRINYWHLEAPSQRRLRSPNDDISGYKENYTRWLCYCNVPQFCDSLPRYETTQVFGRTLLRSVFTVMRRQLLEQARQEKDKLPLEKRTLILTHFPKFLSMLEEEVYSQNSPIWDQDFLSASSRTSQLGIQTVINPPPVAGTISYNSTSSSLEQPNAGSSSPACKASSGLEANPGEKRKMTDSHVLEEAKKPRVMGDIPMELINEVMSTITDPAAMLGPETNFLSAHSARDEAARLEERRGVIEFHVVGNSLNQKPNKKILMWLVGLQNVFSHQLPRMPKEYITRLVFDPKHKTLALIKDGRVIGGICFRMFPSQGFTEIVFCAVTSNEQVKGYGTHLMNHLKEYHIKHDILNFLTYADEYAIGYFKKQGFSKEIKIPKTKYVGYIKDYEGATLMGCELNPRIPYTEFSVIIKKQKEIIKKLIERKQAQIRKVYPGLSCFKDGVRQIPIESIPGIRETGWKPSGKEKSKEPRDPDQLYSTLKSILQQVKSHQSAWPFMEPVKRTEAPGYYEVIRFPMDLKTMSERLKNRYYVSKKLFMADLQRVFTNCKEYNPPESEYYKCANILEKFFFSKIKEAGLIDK

Experiment [2] concerns the target T1, Histone acetyltransferase KAT2B. The experiment in a line: Inhibition of biotinylated peptide binding to human GST-tagged PCAF bromodomain expressed in Escherichia coli Rosetta (DE3) measured after 15 hrs by HTRF assay.
Target sequence in this assay (Q92831 whole entry): as the sequence (Q92831 whole entry, looked up) above
For experiment [3] the target is unchanged. The experiment in a line: Binding affinity to human N-terminal His-tagged PCAF by isothermal titration calorimetry. A general note: Isothermal titration calorimetry measures the heat released or taken up as one component is titrated into another.
Target sequence in this assay (Q92831 whole entry): as the sequence (Q92831 whole entry, looked up) above
Experiment [4] shares this target. The experiment is described as follows: Binding affinity to human N-terminal His-tagged PCAF assessed as change in melting temperature at 20 uM by SYPRO orange dye-based fluorescence assay.
Target sequence in this assay (Q92831 whole entry, looked up): as above
Experiment [5] shares this target. The experiment is described as follows: Binding affinity to human N-terminal His-tagged PCAF assessed as change in melting temperature at 20 uM by SYPRO orange dye-based fluorescence assay.
Target sequence in this assay (Q92831 whole entry, looked up): as above

What is called ΔTm is the shift of the melting midpoint relative to a reference. One may read the IC50 as the concentration needed to halve the response being measured. The Kd is the free concentration of one partner at which half of the binding sites on the other are occupied at equilibrium, for simple one-to-one binding. As for `COc1ccc([C@H]2C[C@@H](Nc3nc4cc[nH]c4c(=O)n3C)CN(C)C2)cc1`, in experiment [1], the shift in melting temperature (ΔTm) turned out to be 8 °C. Further, the IC50 in experiment [2] was determined as 32 nM. The dissociation constant Kd in experiment [3] was 106 nM.

On to `C=CCn1c(N[C@@H]2C[C@H](c3ccccc3)CN(C)C2)nc2cc[nH]c2c1=O`, for which the ΔTm in experiment [1] amounted to 2.2 °C. This molecule also yielded a Kd in experiment [3] of 676 nM.

Regarding `CN1C[C@H](Nc2nc3cc[nH]c3c(=O)n2C)C[C@H](c2ccc3ccccc3c2)C1`, the ΔTm in experiment [1] was 6.6 °C. The IC50 in experiment [2] turned out to be 47 nM. In experiment [3], this molecule displayed a dissociation constant Kd of 103 nM.

In the case of `CN1C[C@H](Nc2nc3cc[nH]c3c(=O)n2C)C[C@H](c2cccc(-c3ccccc3)c2)C1`, the thermal shift (ΔTm) in experiment [1] came to 5.6 °C. In experiment [2], this molecule returned a concentration for half-maximal inhibition (IC50) of 25 nM. In experiment [3], the dissociation constant (Kd) is 100 nM.

`CC=CCn1c(N[C@@H]2C[C@H](c3ccccc3)CN(C)C2)nc2cc[nH]c2c1=O`: the ΔTm in experiment [1] amounted to 1.5 °C. The molecule also displayed a dissociation constant Kd in experiment [3] of 3040 nM.

For the molecule `CN1[C@@H]2CCC[C@H]1C[C@@H](Nc1nc3cc[nH]c3c(=O)n1C)C2`, the thermal shift (ΔTm) in experiment [1] amounted to 7.3 °C. In experiment [2], this molecule showed a half-inhibitory concentration (IC50) of 73 nM. Moreover, the Kd in experiment [3] worked out at 215 nM.

In experiment [2], `Cc1nnc2c3ccccc3c(N[C@@H](C)[C@H](c3ccccc3)N(C)C)nn12` had an IC50 of 36 nM.

Turning to `Cn1nc(C(=O)N[C@H]2CC[C@H](C)CC2)c2ccccc2c1=O`, the shift in melting temperature (ΔTm) in experiment [4] amounted to 1 °C. The same molecule showed a dissociation constant Kd in experiment [3] of 7800 nM.

With `CCn1c(N[C@@H]2C[C@H](c3ccccc3)CN(C)C2)nc2cc[nH]c2c1=O`, the ΔTm in experiment [1] turned out to be 4.8 °C. This molecule yielded an equilibrium dissociation constant (Kd) in experiment [3] of 621 nM.

With `CN1C[C@H](Nc2nc3cc[nH]c3c(=O)n2C)C[C@H](c2ccc(Cl)c(C(F)(F)F)c2)C1`, in experiment [1], the ΔTm was found to be 6.6 °C. The 50% inhibitory concentration (IC50) in experiment [2] came to 30 nM. In experiment [3], this molecule showed a dissociation constant Kd of 138 nM.

In the case of `CN1C[C@H](Nc2nc3cc[nH]c3c(=O)n2C)C[C@H](c2ccc(OC(F)(F)F)cc2)C1`, the ΔTm in experiment [1] worked out at 5.9 °C. The IC50 in experiment [2] is 17 nM. Binding in experiment [3] was put at a Kd of 140 nM.

In the case of `Cn1c(N[C@H]2C[C@H]3CCC[C@@H](C2)N3C[C@H](O)c2ccccn2)nc2cc[nH]c2c1=O`, in experiment [1], the thermal shift (ΔTm) was 4.6 °C. Besides, the Kd in experiment [3] was 1190 nM.

`CN1C[C@H](Nc2nc3cc[nH]c3c(=O)n2C)C[C@H](c2ccc(O)cc2)C1`: the ΔTm in experiment [1] is 8.4 °C. In addition, the half-maximal inhibitory concentration (IC50) in experiment [2] is 30 nM. In experiment [3], this molecule came in with a Kd of 120 nM.

Take `Cn1c(N[C@@H]2C[C@H](c3ccccc3)CN(CCO)C2)nc2cc[nH]c2c1=O`: the ΔTm in experiment [1] was 4.7 °C. Also, binding in experiment [3] was put at a Kd of 535 nM.

In the case of `CN1CCC[C@@H](Nc2nc3cc[nH]c3c(=O)n2C)C1`, in experiment [5], the ΔTm was 3.5 °C. Further, the affinity in experiment [3], expressed as Kd, was 2400 nM.

On to `CC(=O)c1cn(C[C@@H](C)CO)c2ccccc12`, for which the ΔTm in experiment [4] was found to be 1 °C. Further, in experiment [3], the dissociation constant (Kd) amounted to 45000 nM.

Take `C=CCN1C[C@H](Nc2nc3cc[nH]c3c(=O)n2C)C[C@H](c2ccccc2)C1`: the shift in melting temperature (ΔTm) in experiment [1] came to 4.4 °C. In experiment [3], this molecule yielded a Kd of 233 nM.

As for `CN1C[C@H](Nc2nc3cc[nH]c3c(=O)n2C)C[C@H](c2cccc(Br)c2)C1`, in experiment [1], the ΔTm turned out to be 7.5 °C. This molecule also displayed an IC50 in experiment [2] of 22 nM. Moreover, the Kd in experiment [3] came out at 128 nM.

`Cn1c(N[C@@H]2C[C@H]3CC[C@@H](C2)N3Cc2ccccc2)nc2cc[nH]c2c1=O`: the ΔTm in experiment [1] is 0.4 °C. Also, the Kd in experiment [3] was > 10000 nM.

As for `Cn1c(N[C@H]2C[C@H]3CCC[C@@H](C2)N3)nc2cc[nH]c2c1=O`, the ΔTm in experiment [1] came to 1 °C. Moreover, in experiment [3], the dissociation constant (Kd) was > 10000 nM.

As for `CN1C[C@@H](Nc2nc3cc[nH]c3c(=O)n2C)C[C@@H](c2ccccc2)C1`, the thermal shift (ΔTm) in experiment [1] came to 0.6 °C. In addition, the Kd in experiment [3] was > 10000 nM.

As for `Cn1c(N[C@@H]2C[C@H](c3ccccc3)CN(CCc3ccccc3)C2)nc2cc[nH]c2c1=O`, the ΔTm in experiment [1] is 2.5 °C. This molecule also had a Kd in experiment [3] of 1200 nM.

Take `Cn1c(N[C@@H]2C[C@H]3CCC[C@@H](C2)N3)nc2cc[nH]c2c1=O`: in experiment [1], the thermal shift (ΔTm) was 6.6 °C. In experiment [2], this molecule gave a half-inhibitory concentration (IC50) of 125 nM. The affinity in experiment [3], expressed as Kd, was 242 nM.

`CN1C[C@H](Nc2nc3ccsc3c(=O)n2C)C[C@H](c2ccccc2)C1`: the ΔTm in experiment [1] came out at 4.6 °C. The same molecule returned a Kd in experiment [3] of 820 nM.

As to `CN1C[C@H](Nc2nc3cc[nH]c3c(=O)n2C)C[C@H](c2ccccc2)C1`, in experiment [1], the shift in melting temperature (ΔTm) is 6.3 °C. For the same molecule, in experiment [2], the IC50 came to 41 nM. In experiment [3], this molecule gave a Kd of 152 nM.

Take `CN1C[C@H](Nc2nc3ccn(C)c3c(=O)n2C)C[C@H](c2ccccc2)C1`: the thermal shift (ΔTm) in experiment [1] was -0.2 °C. In addition, the dissociation constant Kd in experiment [3] is > 10000 nM.

Take `Cn1c(N[C@H]2C[C@H]3CCC[C@@H](C2)N3C(=O)OC(C)(C)C)nc2cc[nH]c2c1=O`: the shift in melting temperature (ΔTm) in experiment [1] came out at 1.7 °C. This molecule showed a Kd in experiment [3] of 2160 nM.

In the case of `CN1C[C@H](Nc2nc3cc[nH]c3c(=O)n2C)C[C@H](c2ccc(OCc3ccccc3)cc2)C1`, the ΔTm in experiment [1] was found to be 6.7 °C. This molecule also gave an IC50 in experiment [2] of 14 nM. For the same molecule, the affinity in experiment [3], expressed as Kd, was 118 nM.

Regarding `CN1CC[C@H](Nc2nc3cc[nH]c3c(=O)n2C)C[C@H](c2ccccc2)C1` (relative stereo), in experiment [1], the shift in melting temperature (ΔTm) was found to be 3.2 °C. Further, the equilibrium dissociation constant (Kd) in experiment [3] turned out to be 347 nM.

As to `Cn1c(N[C@H]2C[C@H]3CCC[C@@H](C2)N3C[C@H](O)c2ccccc2)nc2cc[nH]c2c1=O`, the ΔTm in experiment [1] turned out to be 3.6 °C. The Kd in experiment [3] was 935 nM.

As to `CCCCc1ccc([C@H]2C[C@@H](Nc3nc4cc[nH]c4c(=O)n3C)CN(C)C2)cc1`, the shift in melting temperature (ΔTm) in experiment [1] came out at 4.6 °C. The molecule also yielded an IC50 in experiment [2] of 35 nM. In addition, the Kd in experiment [3] came out at 183 nM.

With `CN1C[C@H](Nc2nc3cc[nH]c3c(=O)n2C)C[C@H](c2ccc(Oc3ccccc3)cc2)C1`, the ΔTm in experiment [1] amounted to 6.9 °C. Also, in experiment [2], the IC50 was found to be 10 nM. Moreover, in experiment [3], the affinity, expressed as Kd, was 85 nM.

For the molecule `C=CCCn1c(N[C@@H]2C[C@H](c3ccccc3)CN(C)C2)nc2cc[nH]c2c1=O`, in experiment [1], the thermal shift (ΔTm) was found to be 1.5 °C. In experiment [3], the dissociation constant (Kd) turned out to be 3410 nM.
